Results from ChEMBL document CHEMBL1140086, “Targeting the ribose and phosphate binding site of p38 mitogen-activated protein (MAP) kinase: synthesis and biological testing of 2-alkylsulfanyl-, 4(5)-aryl-, 5(4)-heteroaryl-substituted imidazoles” (J Med Chem, 2008).

Columns and labels:
[1] = target: Mitogen-activated protein kinase 14 (Homo sapiens, UniProt Q16539); experiment: Inhibition of p38alpha
Blood = experiment: Inhibition of LPS-stimulated TNFalpha release in human whole blood by ELISA; type: functional, tissue-based
Method in brief: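 Fresh human whole blood diluted with FBS; compound dilutions added, 15 min preincubation (5% CO2), then LPS stimulation; basal wells received DPBS-gentamicin. […] Tests in duplicate except where otherwise stated.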

Mitogen-activated protein kinase 14, sequence (Q16539 whole entry): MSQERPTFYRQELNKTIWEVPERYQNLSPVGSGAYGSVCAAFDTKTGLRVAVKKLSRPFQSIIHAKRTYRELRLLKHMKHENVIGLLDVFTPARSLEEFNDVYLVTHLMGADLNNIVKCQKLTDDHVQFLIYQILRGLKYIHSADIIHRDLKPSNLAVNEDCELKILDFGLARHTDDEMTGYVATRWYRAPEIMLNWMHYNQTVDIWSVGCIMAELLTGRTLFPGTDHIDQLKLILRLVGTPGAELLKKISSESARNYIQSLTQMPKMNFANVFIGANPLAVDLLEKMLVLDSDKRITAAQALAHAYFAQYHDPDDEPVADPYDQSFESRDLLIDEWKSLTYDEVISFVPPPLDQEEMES

Work on OCCSc1nc(-c2ccc(F)cc2)c(-c2ccncc2)[nH]1 yielded an IC50 [1] of 184 nM and an IC50 (Blood) of 4210 nM.

For CC(C)Nc1cc(-c2[nH]c(SCC(O)CO)nc2-c2ccc(F)cc2)ccn1 (stereo not given), the IC50 [1] was 3 nM and the IC50 (Blood) was 126 nM.

OCCCSc1nc(-c2ccc(F)cc2)c(-c2ccncc2)[nH]1 was tested, and the IC50 [1] was 215 nM and the IC50 (Blood) was 6690 nM.

In the case of OCC(O)CSc1nc(-c2ccc(F)cc2)c(-c2ccnc(NC3CCOCC3)c2)[nH]1 (stereo not given), the IC50 [1] is reported as 3 nM and the IC50 (Blood) is reported as 131 nM.

Work on CC(C)C(C)Nc1cc(-c2[nH]c(SC[C@H](O)CO)nc2-c2ccc(F)cc2)ccn1 (stereo not given in full) yielded an IC50 [1] of 18 nM and an IC50 (Blood) of 167 nM.

Work on CC(C)C(C)Nc1cc(-c2[nH]c(SCC(O)CO)nc2-c2ccc(F)cc2)ccn1 (stereo not given) yielded an IC50 [1] of 15 nM and an IC50 (Blood) of 183 nM.

In the case of CC(C)Nc1cc(-c2[nH]c(SC[C@@H](O)CO)nc2-c2ccc(F)cc2)ccn1, the IC50 [1] is reported as 3 nM and the IC50 (Blood) is reported as 123 nM.

Compound CC(Nc1cc(-c2[nH]c(SCC(O)CO)nc2-c2ccc(F)cc2)ccn1)c1ccccc1 (stereo not given) has an IC50 [1] of 41 nM and an IC50 (Blood) of 936 nM.

OCC(O)CSc1nc(-c2ccc(F)cc2)c(-c2ccnc(NCc3ccccc3)c2)[nH]1 (stereo not given) was tested, and the IC50 (Blood) was 2670 nM.

For CC(C)C(C)Nc1cc(-c2[nH]c(SCCCO)nc2-c2ccc(F)cc2)ccn1 (stereo not given), the IC50 [1] was 12 nM and the IC50 (Blood) was 145 nM.

Compound CC(C)C(C)Nc1cc(-c2[nH]c(SC[C@@H](O)CO)nc2-c2ccc(F)cc2)ccn1 (stereo not given in full) has an IC50 [1] of 10 nM and an IC50 (Blood) of 139 nM.

In the case of Cn1c(SCC(O)CO)nc(-c2ccc(F)cc2)c1-c1ccncc1 (stereo not given), the IC50 [1] is reported as 1220 nM.

Compound CC(C)CNc1cc(-c2[nH]c(SCC(O)CO)nc2-c2ccc(F)cc2)ccn1 (stereo not given) has an IC50 (Blood) of 168 nM.

For CSc1nc(-c2ccc(F)cc2)c(-c2ccnc(NC3CCOCC3)c2)[nH]1, the IC50 (Blood) was 201 nM.

Compound OCCSc1nc(-c2ccc(F)cc2)c(-c2ccnc(N[C@H]3CC[C@H](O)CC3)c2)[nH]1 has an IC50 (Blood) of 157 nM.

COC(=O)CSc1nc(-c2ccc(F)cc2)c(-c2ccnc(NC(C)c3ccccc3)c2)[nH]1 (stereo not given) was tested, and the IC50 [1] was 36 nM and the IC50 (Blood) was 45500 nM.

COC(=O)CSc1nc(-c2ccc(F)cc2)c(-c2ccnc(NC(C)C(C)C)c2)[nH]1 (stereo not given) showed an IC50 [1] of 19 nM and an IC50 (Blood) of 8940 nM.

OCCSc1nc(-c2ccc(F)cc2)c(-c2ccnc(NC3CCOCC3)c2)[nH]1 gave an IC50 [1] of 2 nM and an IC50 (Blood) of 80 nM.

In the case of CCOP(=O)(CSc1nc(-c2ccc(F)cc2)c(-c2ccnc(NC(C)c3ccccc3)c2)[nH]1)OCC (stereo not given), the IC50 (Blood) is reported as 19400 nM.

For COC(=O)CSc1nc(-c2ccc(F)cc2)c(-c2ccncc2)[nH]1, the IC50 [1] was 158 nM and the IC50 (Blood) was 31900 nM.

Work on OCC(O)CSc1nc(-c2ccc(F)cc2)c(-c2ccncc2)[nH]1 (stereo not given) yielded an IC50 [1] of 392 nM and an IC50 (Blood) of 3380 nM.

COC(=O)CCCSc1nc(-c2ccc(F)cc2)c(-c2ccncc2)[nH]1 showed an IC50 [1] of 487 nM and an IC50 (Blood) of 31900 nM.

For CC(C)Nc1cc(-c2[nH]c(SC[C@H](O)CO)nc2-c2ccc(F)cc2)ccn1, the IC50 [1] was 6 nM and the IC50 (Blood) was 180 nM.

For CCNc1cc(-c2[nH]c(SCC(O)CO)nc2-c2ccc(F)cc2)ccn1 (stereo not given), the IC50 [1] was 27 nM and the IC50 (Blood) was 777 nM.

Work on CNc1cc(-c2[nH]c(SCC(O)CO)nc2-c2ccc(F)cc2)ccn1 (stereo not given) yielded an IC50 [1] of 102 nM and an IC50 (Blood) of 5720 nM.

CCC(C)Nc1cc(-c2[nH]c(SCC(O)CO)nc2-c2ccc(F)cc2)ccn1 (stereo not given) gave an IC50 [1] of 5 nM and an IC50 (Blood) of 156 nM.

Work on CCOC(=O)C(Sc1nc(-c2ccc(F)cc2)c(-c2ccncc2)[nH]1)C(=O)OCC yielded an IC50 [1] of 2240 nM and an IC50 (Blood) of 25400 nM.

CC(C)Nc1cc(-c2[nH]c(SCCO)nc2-c2ccc(F)cc2)ccn1 showed an IC50 (Blood) of 129 nM.

Work on COC(=O)CSc1nc(-c2ccc(F)cc2)c(-c2ccnc(NC(C)C)c2)[nH]1 yielded an IC50 [1] of 4 nM and an IC50 (Blood) of 12800 nM.

For CC(Nc1cc(-c2[nH]c(SCC(=O)O)nc2-c2ccc(F)cc2)ccn1)c1ccccc1 (stereo not given), the IC50 [1] was 37 nM and the IC50 (Blood) was 65700 nM.

CC(C)C(C)Nc1cc(-c2[nH]c(SCCO)nc2-c2ccc(F)cc2)ccn1 (stereo not given) was tested, and the IC50 [1] was 11 nM and the IC50 (Blood) was 37 nM.
